Test results from article PMC10823175 (Proceedings of the National Academy of Sciences of the …, 2024).
Marks after values point to notes of the source that are not given here.

Key:
eIF4A1 [1] = target: T1, eIF4A1 (Homo sapiens, UniProt P60842); format: binding; conditions: for RNA template selectivity of compound-induced eIF4A1 clamping: 10 µM, poly (AG)8 vs poly (UC)8 RNA
Outline: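 Clamping: 1 mM AMPPNP, ΔmP versus DMSO, n = 3 ±SD. Dissociation: complexes with 1 mM ATP, 30 min RT dark, then 1,000-fold excess unlabeled poly(AG)8, polarization over time; one-phase-decay half-life, 95% CI errors.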

eIF4A1 [2] = target: T1, eIF4A1; assay: Differential scanning fluorimetry of eIF4A1; format: binding; conditions: eIF4A1 8 µM, compound 15 µM, 15 µM poly (AG)8, 1 mM AMPPNP
Outline: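 His6-eIF4A1 (E. coli BL21(DE3), Ni-NTA then Q-Sepharose) at 8 µM with 15 µM test compound or DMSO. Heated 37 to 75 °C at 1 °C/min; ΔT50 from the unfolding midpoint; n = 3 ±SD.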

4T1-526 mammary tumors = assay: 4T1-526 mammary fat pad tumor growth; format: in vivo, BALB/c mice
[3] = system: MDA-MB-231, 4T1, MRC-5 cells; assay: Western blot of c-MYC, cyclin D1 and PARP; format: cell-based; conditions: MDA-MB-231 or 4T1 cancer cells; MG-002, CR-1-31B 100 nM, DXR 0.5 µg/mL; 24 h
[4] = system: cap-dependent (FLuc) translation; assay: In vitro translation in Krebs-2 extracts with bicistronic reporter mRNA; format: biochemical; conditions: read-out: IC50 toward inhibition of FLuc synthesis from (CAG)-FF/HCV-IRES/Ren mRNA, n = 2 ±SD
[5] = Plasma protein binding, mouse; format: in vitro ADME
[6] = Plasma protein binding, human; format: in vitro ADME
[7] = system: mRNA translation in 4T1-526 cells; assay: Puromycin incorporation in 4T1-526 cells; format: cell-based; conditions: read-out: IC50 for inhibition of mRNA translation
4T1-526 cells = assay: Cell death of 4T1-526 cells; format: cell-based; conditions: 72h exposure at IC50 doses
[8] = delivered IV 1 mg/kg; cited from earlier work

T1 sequence (P60842 whole entry): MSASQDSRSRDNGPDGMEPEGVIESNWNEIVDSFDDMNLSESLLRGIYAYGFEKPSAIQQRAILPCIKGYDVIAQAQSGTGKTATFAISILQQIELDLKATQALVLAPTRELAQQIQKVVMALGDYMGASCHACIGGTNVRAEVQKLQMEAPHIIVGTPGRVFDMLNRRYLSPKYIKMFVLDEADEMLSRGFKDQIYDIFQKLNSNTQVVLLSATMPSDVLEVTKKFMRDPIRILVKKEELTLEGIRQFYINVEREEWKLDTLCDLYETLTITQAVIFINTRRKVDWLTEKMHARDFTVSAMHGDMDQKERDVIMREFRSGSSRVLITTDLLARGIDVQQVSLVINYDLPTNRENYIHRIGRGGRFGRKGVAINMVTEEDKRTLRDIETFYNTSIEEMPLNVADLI

Row | Compound | RNA template selectivity of compound-induced eIF4A1 clamping (eIF4A1 [1]) | transition midpoint temperature shift (ΔT50) (eIF4A1 [2]) [°C] | primary tumor response, monotherapy versus combination (4T1-526 mammary tumors; 0.5 mg/kg MG-002 PO, 2.5 mg/kg DXR IP, every 3 d) | cleavage of PARP [3] | half-life of complexes, fold less than those formed with MG-002 (eIF4A1 [1]; poly (AG) RNA) | IC50 [4] [nM] | Plasma protein binding (% bound) Mouse [5] [% bound] | Plasma protein binding (% bound) Human [6] [% bound] | IC50 [7] [nM] | tumor growth after intraperitoneal or intravenous delivery (4T1-526 mammary tumors; intraperitoneal or intravenous delivery) | cell death (4T1-526 cells) | T1/2 (h) [8]
1 | CC(/C=C/C(C)=C/[C@@H]1Cc2nc(cs2)[C@@H](C)C[C@@H](N)CC(=O)O[C@@H](C)C/C(C)=C/C=C\C(=O)O1)=C\CN(C)C [PatA, pateamine A] | stabilized binding of eIF4A1 to both polypurine and polypyrimidine RNA templates | 10 |  |  |  |  |  |  |  |  |  | 
2 | COc1cccc2c1C(=O)c1c(O)c3c(c(O)c1C2=O)C[C@@](O)(C(=O)CO)C[C@@H]3O[C@H]1C[C@H](N)[C@H](O)[C@H](C)O1 [DXR, doxorubicin] |  |  | equally responsive | cleavage of PARP was observed |  |  |  |  |  |  |  | 
3 | COc1cc2c(c(OC)n1)[C@]1(O)[C@H](O)[C@H](CN(C)C)[C@@H](c3ccccc3)[C@]1(c1ccc(C#N)cc1)O2 [eFT226] | discriminated between poly (AG)8 and poly (UC)8 RNA templates | 7 |  |  | approximately 2.5 fold | 813 ± 91 | 73.4 ± 1.1 | 79.4 ± 0.3 | ~8 | similarly delayed tumor growth | Significant cell death | 10.9^§ h
